{"source": "paper PMC10339703", "about": "(Clinical and Translational Science, 2023)", "key": {"[1]": {"assay": "Metabolite profile in liver microsomes", "type": "in vitro ADME"}, "healthy subjects": {"tested_on": "healthy subjects", "assay": "Safety and tolerability", "type": "in vivo, human", "in_short": "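Randomized, double-blind, placebo-controlled (6:2, n = 8/cohort) single oral doses in healthy adults after ≥10 h fast, with sentinel pair observed 24 h first. TEAEs were graded by nature, incidence, severity, seriousness and outcome, coded in MedDRA 23.0. ADR: any AE whose causality to test compound could not be ruled out. Labs, vital signs, examinations and 12-lead ECGs were also monitored.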"}}}
{"smiles": "O[C@H]1CCCN[C@@H]1CCCn1cnc2c(Cl)c(Cl)ccc21", "note": "[Bersiporocin]", "values": [{"measurement": "number of metabolites identified", "setting": "[1]", "result": 21}, {"measurement": "ADRs, number of events", "setting": "healthy subjects; SAD single 100 mg capsule", "result": 3}, {"measurement": "Abdominal discomfort (ADR), subjects n (%)", "setting": "healthy subjects; SAD single 100 mg capsule", "result": 0}, {"measurement": "Abdominal distension (ADR), subjects n (%)", "setting": "healthy subjects; SAD single 100 mg capsule", "result": 0}, {"measurement": "Abdominal pain (ADR), subjects n (%)", "setting": "healthy subjects; SAD single 100 mg capsule", "result": 0}, {"measurement": "Abdominal pain upper (ADR), subjects n (%)", "setting": "healthy subjects; SAD single 100 mg capsule", "result": 0}, {"measurement": "Constipation (ADR), subjects n (%)", "setting": "healthy subjects; SAD single 100 mg capsule", "result": 0}, {"measurement": "Decreased appetite (ADR), subjects n (%)", "setting": "healthy subjects; SAD single 100 mg capsule", "result": 0}, {"measurement": "Diarrhea (ADR), subjects n (%)", "setting": "healthy subjects; SAD single 100 mg capsule", "result": 0}, {"measurement": "Dysgeusia (ADR), subjects n (%)", "setting": "healthy subjects; SAD single 100 mg capsule", "result": 0}, {"measurement": "Epigastric discomfort (ADR), subjects n (%)", "setting": "healthy subjects; SAD single 100 mg capsule", "result": 0}, {"measurement": "Gastroesophageal reflux disease (ADR), number of events", "setting": "healthy subjects; SAD single 100 mg capsule", "result": 1}, {"measurement": "Gastroesophageal reflux disease (ADR), subjects n (%)", "setting": "healthy subjects; SAD single 100 mg capsule", "result": "1 (16.7)"}, {"measurement": "Headache (ADR), subjects n (%)", "setting": "healthy subjects; SAD single 100 mg capsule", "result": 0}, {"measurement": "Hypersensitivity (ADR), subjects n (%)", "setting": "healthy subjects; SAD single 100 mg capsule", "result": 0}, {"measurement": "Hypotension (ADR), subjects n (%)", "setting": "healthy subjects; SAD single 100 mg capsule", "result": 0}, {"measurement": "Malaise (ADR), subjects n (%)", "setting": "healthy subjects; SAD single 100 mg capsule", "result": 0}, {"measurement": "Nausea (ADR), number of events", "setting": "healthy subjects; SAD single 100 mg capsule", "result": 1}, {"measurement": "Nausea (ADR), subjects n (%)", "setting": "healthy subjects; SAD single 100 mg capsule", "result": "1 (16.7)"}, {"measurement": "Neutropenia (ADR), number of events", "setting": "healthy subjects; SAD single 100 mg capsule", "result": 1}, {"measurement": "Neutropenia (ADR), subjects n (%)", "setting": "healthy subjects; SAD single 100 mg capsule", "result": "1 (16.7)"}, {"measurement": "Oropharyngeal pain (ADR), subjects n (%)", "setting": "healthy subjects; SAD single 100 mg capsule", "result": 0}, {"measurement": "Photosensitivity reaction (ADR), subjects n (%)", "setting": "healthy subjects; SAD single 100 mg capsule", "result": 0}, {"measurement": "Subjects with ADRs, n (%)", "setting": "healthy subjects; SAD single 100 mg capsule", "result": "3 (50.0)"}, {"measurement": "Tachycardia (ADR), subjects n (%)", "setting": "healthy subjects; SAD single 100 mg capsule", "result": 0}, {"measurement": "Vertigo (ADR), subjects n (%)", "setting": "healthy subjects; SAD single 100 mg capsule", "result": 0}, {"measurement": "Vomiting (ADR), subjects n (%)", "setting": "healthy subjects; SAD single 100 mg capsule", "result": 0}, {"measurement": "ADRs, number of events", "setting": "healthy subjects; SAD single 100 mg solution", "result": 12}, {"measurement": "Abdominal discomfort (ADR), subjects n (%)", "setting": "healthy subjects; SAD single 100 mg solution", "result": 0}, {"measurement": "Abdominal distension (ADR), subjects n (%)", "setting": "healthy subjects; SAD single 100 mg solution", "result": 0}, {"measurement": "Abdominal pain (ADR), subjects n (%)", "setting": "healthy subjects; SAD single 100 mg solution", "result": 0}, {"measurement": "Abdominal pain upper (ADR), subjects n (%)", "setting": "healthy subjects; SAD single 100 mg solution", "result": 0}, {"measurement": "Constipation (ADR), subjects n (%)", "setting": "healthy subjects; SAD single 100 mg solution", "result": 0}, {"measurement": "Decreased appetite (ADR), subjects n (%)", "setting": "healthy subjects; SAD single 100 mg solution", "result": 0}, {"measurement": "Diarrhea (ADR), subjects n (%)", "setting": "healthy subjects; SAD single 100 mg solution", "result": 0}, {"measurement": "Dysgeusia (ADR), number of events", "setting": "healthy subjects; SAD single 100 mg solution", "result": 1}, {"measurement": "Dysgeusia (ADR), subjects n (%)", "setting": "healthy subjects; SAD single 100 mg solution", "result": "1 (16.7)"}, {"measurement": "Epigastric discomfort (ADR), subjects n (%)", "setting": "healthy subjects; SAD single 100 mg solution", "result": 0}, {"measurement": "Gastroesophageal reflux disease (ADR), subjects n (%)", "setting": "healthy subjects; SAD single 100 mg solution", "result": 0}, {"measurement": "Headache (ADR), number of events", "setting": "healthy subjects; SAD single 100 mg solution", "result": 2}, {"measurement": "Headache (ADR), subjects n (%)", "setting": "healthy subjects; SAD single 100 mg solution", "result": "2 (33.3)"}, {"measurement": "Hypersensitivity (ADR), subjects n (%)", "setting": "healthy subjects; SAD single 100 mg solution", "result": 0}, {"measurement": "Hypotension (ADR), subjects n (%)", "setting": "healthy subjects; SAD single 100 mg solution", "result": 0}, {"measurement": "Malaise (ADR), subjects n (%)", "setting": "healthy subjects; SAD single 100 mg solution", "result": 0}, {"measurement": "Nausea (ADR), number of events", "setting": "healthy subjects; SAD single 100 mg solution", "result": 5}, {"measurement": "Nausea (ADR), subjects n (%)", "setting": "healthy subjects; SAD single 100 mg solution", "result": "5 (83.3)"}, {"measurement": "Neutropenia (ADR), subjects n (%)", "setting": "healthy subjects; SAD single 100 mg solution", "result": 0}, {"measurement": "Oropharyngeal pain (ADR), subjects n (%)", "setting": "healthy subjects; SAD single 100 mg solution", "result": 0}, {"measurement": "Photosensitivity reaction (ADR), subjects n (%)", "setting": "healthy subjects; SAD single 100 mg solution", "result": 0}, {"measurement": "Subjects with ADRs, n (%)", "setting": "healthy subjects; SAD single 100 mg solution", "result": "5 (83.3)"}, {"measurement": "Tachycardia (ADR), subjects n (%)", "setting": "healthy subjects; SAD single 100 mg solution", "result": 0}, {"measurement": "Vertigo (ADR), subjects n (%)", "setting": "healthy subjects; SAD single 100 mg solution", "result": 0}, {"measurement": "Vomiting (ADR), number of events", "setting": "healthy subjects; SAD single 100 mg solution", "result": 4}, {"measurement": "Vomiting (ADR), subjects n (%)", "setting": "healthy subjects; SAD single 100 mg solution", "result": "4 (66.7)"}, {"measurement": "ADRs, number of events", "setting": "healthy subjects; SAD single 300 mg capsule", "result": 15}, {"measurement": "Abdominal discomfort (ADR), subjects n (%)", "setting": "healthy subjects; SAD single 300 mg capsule", "result": 0}, {"measurement": "Abdominal distension (ADR), number of events", "setting": "healthy subjects; SAD single 300 mg capsule", "result": 1}, {"measurement": "Abdominal distension (ADR), subjects n (%)", "setting": "healthy subjects; SAD single 300 mg capsule", "result": "1 (16.7)"}, {"measurement": "Abdominal pain (ADR), number of events", "setting": "healthy subjects; SAD single 300 mg capsule", "result": 2}, {"measurement": "Abdominal pain (ADR), subjects n (%)", "setting": "healthy subjects; SAD single 300 mg capsule", "result": "2 (33.3)"}, {"measurement": "Abdominal pain upper (ADR), subjects n (%)", "setting": "healthy subjects; SAD single 300 mg capsule", "result": 0}, {"measurement": "Constipation (ADR), subjects n (%)", "setting": "healthy subjects; SAD single 300 mg capsule", "result": 0}, {"measurement": "Decreased appetite (ADR), number of events", "setting": "healthy subjects; SAD single 300 mg capsule", "result": 1}, {"measurement": "Decreased appetite (ADR), subjects n (%)", "setting": "healthy subjects; SAD single 300 mg capsule", "result": "1 (16.7)"}, {"measurement": "Diarrhea (ADR), number of events", "setting": "healthy subjects; SAD single 300 mg capsule", "result": 2}, {"measurement": "Diarrhea (ADR), subjects n (%)", "setting": "healthy subjects; SAD single 300 mg capsule", "result": "2 (33.3)"}, {"measurement": "Dysgeusia (ADR), subjects n (%)", "setting": "healthy subjects; SAD single 300 mg capsule", "result": 0}, {"measurement": "Epigastric discomfort (ADR), subjects n (%)", "setting": "healthy subjects; SAD single 300 mg capsule", "result": 0}, {"measurement": "Gastroesophageal reflux disease (ADR), subjects n (%)", "setting": "healthy subjects; SAD single 300 mg capsule", "result": 0}, {"measurement": "Headache (ADR), number of events", "setting": "healthy subjects; SAD single 300 mg capsule", "result": 1}, {"measurement": "Headache (ADR), subjects n (%)", "setting": "healthy subjects; SAD single 300 mg capsule", "result": "1 (16.7)"}, {"measurement": "Hypersensitivity (ADR), subjects n (%)", "setting": "healthy subjects; SAD single 300 mg capsule", "result": 0}, {"measurement": "Hypotension (ADR), subjects n (%)", "setting": "healthy subjects; SAD single 300 mg capsule", "result": 0}, {"measurement": "Malaise (ADR), number of events", "setting": "healthy subjects; SAD single 300 mg capsule", "result": 1}, {"measurement": "Malaise (ADR), subjects n (%)", "setting": "healthy subjects; SAD single 300 mg capsule", "result": "1 (16.7)"}, {"measurement": "Nausea (ADR), number of events", "setting": "healthy subjects; SAD single 300 mg capsule", "result": 4}, {"measurement": "Nausea (ADR), subjects n (%)", "setting": "healthy subjects; SAD single 300 mg capsule", "result": "3 (50.0)"}, {"measurement": "Neutropenia (ADR), subjects n (%)", "setting": "healthy subjects; SAD single 300 mg capsule", "result": 0}, {"measurement": "Oropharyngeal pain (ADR), subjects n (%)", "setting": "healthy subjects; SAD single 300 mg capsule", "result": 0}, {"measurement": "Photosensitivity reaction (ADR), subjects n (%)", "setting": "healthy subjects; SAD single 300 mg capsule", "result": 0}]}
